{
  "source": "paper PMC7684765",
  "about": "(Journal of medicinal chemistry, 2020)",
  "key": {"[1]": {"assay": "PAINS exclusion assay", "type": "physicochemical", "conditions": "up to 24 h"}, "[2]": {"system": "ATP levels in HT-22 cells", "conditions": "5 μM; cited from earlier work"}, "[3]": {"system": "zebrafish", "conditions": "cited from earlier work"}, "[4]": {"system": "6 Hz 44 mA mouse seizure model", "conditions": "cited from earlier work"}, "[5]": {"system": "PTZ-induced seizures in zebrafish larvae", "conditions": "20 μM; cited from earlier work"}, "[6]": {"system": "6 Hz 32 mA mouse seizure model", "conditions": "6 Hz 32 mA mouse model, at 15 min; cited from earlier work"}, "[7]": {"conditions": "two hours; cited from earlier work"}, "[8]": {"system": "HT-22 neuronal cells", "assay": "HT-22 cell toxicity study", "type": "cell-based", "conditions": "up to 50 μM", "how_it_was_run": "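HT-22 neuronal cells were grown in high-glucose DMEM with 10% FBS and 1% antibiotic-antimycotic at 37 °C and 5% CO2. Cells were seeded at 2000 per well. After 12 h, serially diluted test compound was added for 48 h. […] Readings were background-subtracted and normalized to control wells.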"}, "[9]": {"system": "6 Hz 32 mA mouse seizure model", "assay": "6 Hz 32 mA mouse seizure test", "type": "in vivo", "conditions": "ip"}, "[10]": {"system": "6 Hz 44 mA mouse seizure model", "assay": "6 Hz 44 mA mouse seizure test", "type": "in vivo", "conditions": "ip, 400 mg/kg"}, "[11]": {"system": "MES-induced seizures", "assay": "Maximal electroshock", "type": "in vivo", "conditions": "MES model, mouse, ip, 350 mg/kg", "how_it_was_run": "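Male CF-1 mice, 8 per group per dose, received test compound ip as a suspension in 0.5% HPMC, 1 h before stimulation. Tetracaine (0.5%) in electrolyte was applied to the eyes. A 60 Hz, 50 mA alternating current was delivered through corneal electrodes […]. Animals without hindlimb tonic extension were scored protected. Results are given as N/F, and ED50 was calculated by probit analysis.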"}, "[12]": {"system": "s.c. PTZ mouse model", "assay": "Subcutaneous pentylenetetrazole", "type": "in vivo", "conditions": "ip, 450 mg/kg, 1 h", "how_it_was_run": "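Test compound was suspended in 0.5% HPMC and given ip to male CF-1 mice, 8 per group per dose. One hour later, 85 mg/kg PTZ was injected subcutaneously into the midline of the neck. Mice showing no spasms or twitching were scored protected.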"}, "[13]": {"system": "motor impairment (mouse rotarod assay)", "assay": "Behavioral toxicity in mice", "type": "in vivo", "conditions": "acute (~1h) observation period, dose up to 800 mg/kg"}, "[14]": {"assay": "Pharmacokinetics in mice", "type": "in vivo", "conditions": "Mus musculus, read-out: free EC50 in mice"}, "[15]": {"system": "recurrent epileptiform discharges (REDs) in brain slices from the kainite-induced status epilepticus model", "assay": "Spontaneous recurrent epileptiform discharges", "conditions": "brain slices in vitro"}, "[16]": {"assay": "Lethality and other treatment effects in mice seizure models", "type": "in vivo", "conditions": "CF-1, mouse, in vivo, intraperitoneal"}, "[17]": {"system": "mice", "assay": "Lethality and other treatment effects in mice seizure models", "type": "in vivo", "conditions": "mice"}, "[18]": {"system": "6 Hz mouse seizure model at 22 mA", "assay": "6 Hz 22 mA mouse seizure model", "type": "in vivo", "conditions": "up to 400 mg/kg"}},
  "note": "“Also recorded” adds a separate entry of the source. Read-outs that look alike come from different tables or passages of the source.",
  "data": [
    {"smiles": "CC1=CC(=O)c2ccccc2C1=O", "note": "[VK3]", "values": [
      {"measurement": "reaction with 2-mercaptoethanol (Michael reaction)", "setting": "[1]", "result": "rapidly reacts"},
      {"measurement": "effect on ATP levels", "setting": "[2]", "result": "can increase ATP levels"},
      {"measurement": "lethal dose", "setting": "[3]", "result": 7, "unit": "µM"}
    ]},
    {"smiles": "CC[C@@H](C(N)=O)N1CCCC1=O", "note": "[Levetiracetam]", "values": [
      {"measurement": "6 Hz 44 mA ED50", "setting": "[4]; 6 Hz 44 mA seizure model", "result": "over 1000 mg/kg"}
    ]},
    {"smiles": "C#CCNC1=CC(=O)c2ccccc2C1=O", "note": "[2h]", "values": [
      {"measurement": "anti-seizure activity", "setting": "[5]", "result": "clear anti-seizure activity"},
      {"measurement": "seizure protection", "setting": "[6]", "result": "full protection"},
      {"measurement": "seizure protection", "setting": "[4]; 6 Hz 44 mA mouse model", "result": "no longer protective; also recorded: did not show any protection"},
      {"measurement": "effect on ATP levels", "setting": "[2]", "result": "can increase ATP levels"},
      {"measurement": "stability in mouse serum", "setting": "[7]", "result": "no catabolic conversion"},
      {"measurement": "toxicity", "setting": "[3]; 20 μM", "result": "no observable toxicity"}
    ]},
    {"smiles": "CC(C)CCNC1=CC(=O)c2ccccc2C1=O", "note": "[3d, 2-(isopentylamino)naphthalene-1,4-dione]", "values": [
      {"measurement": "toxicity in HT-22 cells (in words)", "setting": "[8]", "result": "do not display obvious toxicity; also recorded: does not show obvious toxicity"},
      {"measurement": "seizure protection", "setting": "[9]; 400 mg/kg", "result": "full protection"},
      {"measurement": "ED50 value (EC50)", "setting": "[9]; time of test 1 h", "result": 152.7, "unit": "mg/kg"},
      {"measurement": "seizure protection", "setting": "[10]", "result": "full protection"},
      {"measurement": "seizure protection", "setting": "[11]", "result": "full protection"},
      {"measurement": "animals protected", "setting": "[12]", "result": "6 out of 8"},
      {"measurement": "motor impairment (mouse rotarod assay)", "setting": "[13]", "result": "does not show signs of major motor impairment"},
      {"measurement": "EC50", "setting": "[14]", "result": "~0.123", "unit": "µM"},
      {"measurement": "reaction with 2-mercaptoethanol (Michael reaction)", "setting": "[1]", "result": "does not react"},
      {"measurement": "effect on spontaneous REDs", "setting": "[15]", "result": "does not attenuate"},
      {"measurement": "LD50 at 24 h", "setting": "[16]", "result": "> 800", "unit": "mg/kg"},
      {"measurement": "doses lethal in some animals", "setting": "[17]; after electric stimulation, after 24h (data not shown)", "result": "greater than 500 mg/kg"},
      {"measurement": "other effects of treatment observed", "setting": "[17]; at time of treatment and ~1 h observation period (data not shown)", "result": "writhing (abdominal constriction); also recorded: discolored urine and lethargy"}
    ]},
    {"smiles": "O=C1C=C(NCCC2CCC2)C(=O)c2ccccc21", "note": "[3l, 2-((2-cyclobutylethyl)amino)naphthalene-1,4-dione]", "values": [
      {"measurement": "toxicity in HT-22 cells (in words)", "setting": "[8]", "result": "do not display obvious toxicity"},
      {"measurement": "seizure protection", "setting": "[18]", "result": "without full seizure protection"}
    ]}
  ]
}
